Measurements reported in ChEMBL document CHEMBL1152657, “1-(2-((Z)-6-(2-(Trifluoromethyl)phenyl)hexa-3-en-1,5-diynyl)phenyl)piperidin-2-one as a new potent apoptosis agent” (2009).
Values belong to the compound of their own block, whether it stands above or below them. The source made the active and inactive calls. The calls are words filed in the database; no cut-off is given here.

Experiments:
MDA-MB-435 = assay: Growth inhibition of human MDA-MB-435 cells; assay type: functional
In short: (§1)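 Tested in the NCI in vitro antitumor screening protocol on human tumor lines. The value is the concentration giving 50% reduction in cell growth.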

K562 [1] = assay: Cell cycle arrest in human K562 cells assessed as accumulation at G0/G1 phase at 50 uM after 24 hrs by flow cytometry; assay type: functional
In short: (§2)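 K-562 cells (RPMI 1640, 10% fetal calf serum, 37 °C, 5% CO2) were exposed for 24 h, then fixed in ice-cold 70% ethanol for 30 min. They were treated with RNase A (1 mg/ml, 37 °C, 30 min) and stained with propidium iodide and Triton X-100 solution for 30 min in the dark. DNA content was read on 10,000 events by flow cytometry, and the sub-G1 region was gated as apoptotic.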

K562 [2] = assay: Cell cycle arrest in human K562 cells assessed as accumulation at S phase at 10 uM after 24 hrs by flow cytometry; assay type: functional; in short: as §2
K562 [3] = assay: Cell cycle arrest in human K562 cells assessed as accumulation at G2/M phase at 50 uM after 24 hrs by flow cytometry; assay type: functional; in short: as §2
OVCAR-3 = assay: Growth inhibition of human OVCAR-3 cells; assay type: functional; in short: as §1
MDA-MB-231 = assay: Growth inhibition of human MDA-MB-231 cells; assay type: functional; in short: as §1
K562 [4] = assay: Growth inhibition of human K562 cells; assay type: functional; in short: as §1
M14 = assay: Growth inhibition of human M14 cells; assay type: functional; in short: as §1
K562 [5] = assay: Cell cycle arrest in human K562 cells assessed as accumulation at S phase at 50 uM after 24 hrs by flow cytometry; assay type: functional; in short: as §2
UACC-62 = assay: Growth inhibition of human UACC62 cells; assay type: functional; in short: as §1
HCT-15 = assay: Growth inhibition of human HCT15 cells; assay type: functional; in short: as §1
K562 [6] = assay: Cell cycle arrest in human K562 cells assessed as accumulation at SubG1 phase at 10 uM after 24 hrs by flow cytometry; assay type: functional; in short: as §2
K562 [7] = assay: Cell cycle arrest in human K562 cells assessed as accumulation at SubG1 phase at 50 uM after 24 hrs by flow cytometry; assay type: functional; in short: as §2
DU-145 = assay: Growth inhibition of human DU145 cells; assay type: functional; in short: as §1
SNB-75 = assay: Growth inhibition of human SNB75 cells; assay type: functional; in short: as §1
HOP-62 = assay: Growth inhibition of human HOP62 cells; assay type: functional; in short: as §1
HCC 2998 = assay: Growth inhibition of human HCC2998 cells; assay type: functional; in short: as §1
ACHN = assay: Growth inhibition of human ACHN cells; assay type: functional; in short: as §1
CCRF-CEM = assay: Growth inhibition of human CCRF-CEM cells; assay type: functional; in short: as §1
K562 [8] = assay: Cell cycle arrest in human K562 cells assessed as accumulation at G2/M phase at 10 uM after 24 hrs by flow cytometry; assay type: functional; in short: as §2
K562 [9] = assay: Cell cycle arrest in human K562 cells assessed as accumulation at G0/G1 phase at 10 uM after 24 hrs by flow cytometry; assay type: functional; in short: as §2
K562 [10] = assay: Cell cycle arrest in human K562 cells assessed as accumulation at G1 phase at 50 uM after 24 hrs by flow cytometry; assay type: functional; in short: as §2
K562 [11] = assay: Induction of apoptosis in human K562 cells assessed as increase in caspase-9 activity at 50 uM by colorimetric assay; assay type: functional, cell-based
In short: (§3)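 Treated K-562 cells (1×10^6 cells/ml) were PBS-washed and lysed on ice for 10 min, and the cytosolic supernatant was cleared at 18,000 g. Protein was measured by BCA. Lysate protein was incubated with caspase-specific colorigenic substrate in 2X reaction buffer with 10 mM DTT at 37 °C for 1 h, and absorbance was read at 405 nm.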

HeLa = assay: Induction of microtubule depolymerization in human HeLa cells at 50 uM after 2 hrs by immunocytochemistry; assay type: functional, cell-based
In short: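 HeLa cells were grown 24 h on coverslips, then treated at 37 °C. They were fixed in 4% paraformaldehyde for 5 min and permeabilized with 0.5% Triton X-100. After blocking with 5% goat serum/1% BSA, cells were stained with anti-ninein and anti-tubulin (45 min, 37 °C), then Alexa-conjugated secondaries and DAPI. Imaging was by confocal microscopy with a 100x objective.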

K562 [12] = assay: Induction of apoptosis in human K562 cells assessed as increase in caspase-3 activity by colorimetric assay; assay type: functional, cell-based; in short: as §3
K562 [13] = assay: Cell cycle arrest in human K562 cells assessed as apoptotic cells at 50 uM after 24 hrs by flow cytometry; assay type: functional; in short: as §2
K562 [14] = assay: Induction of apoptosis in human K562 cells assessed as increase in caspase-9 activity at 25 uM by colorimetric assay; assay type: functional, cell-based; in short: as §3
K562 [15] = assay: Induction of apoptosis in human K562 cells assessed as upregulation of Bax protein level after 24 hrs by Western blot; assay type: functional, cell-based
In short: (§4)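 Cells were dosed at several concentrations for 24 h and lysed in Tris-HCl pH 7.5 NP-40 buffer with phosphatase inhibitors. Equal protein was run on SDS-PAGE and transferred to PVDF. Membranes were blocked with 5% nonfat milk in TBST for 1 h, then immunoblotted.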

K562 [16] = assay: Induction of apoptosis in human K562 cells assessed as PARP cleavage after 24 hrs by Western blot; assay type: functional, cell-based; in short: as §4
K562 [17] = assay: Induction of apoptosis in human K562 cells assessed as downregulation of XIAP protein level after 24 hrs by Western blot; assay type: functional, cell-based; in short: as §4
K562 [18] = assay: Induction of apoptosis in human K562 cells assessed as cytochrome-C release after 24 hrs by Western blot; assay type: functional, cell-based; in short: as §4
K562 [19] = assay: Induction of apoptosis in human K562 cells assessed as down-regulation of Bcl2 protein level after 24 hrs by Western blot; assay type: functional, cell-based; in short: as §4

SMILES: Nc1ccccc1C#C/C=C\C#Cc1ccccc1C(F)(F)F
Activity (K562 [3]): 73.9% | Activity (K562 [5]): 19.3% | Activity (K562 [10]): 6.7% | Activity (K562 [11]): Active | Activity (HeLa): Active | Activity (K562 [12]): Dose-dependent effect | Activity (K562 [13]): 19.4% | Activity (K562 [14]): Active

SMILES: O=C1CCCCN1c1ccccc1C#C/C=C\C#Cc1ccccc1C(F)(F)F
GI50 (MDA-MB-435): 600 nM | Activity (K562 [1]): 40.3% | Activity (K562 [2]): 12.9% | Activity (K562 [3]): 59.7% | Activity (K562 [15]): Dose-dependent effect | GI50 (OVCAR-3): 870 nM | GI50 (MDA-MB-231): 1160 nM | GI50 (K562 [4]): 8560 nM | GI50 (M14): 900 nM | Activity (K562 [5]): 0% | GI50 (UACC-62): 1440 nM | GI50 (HCT-15): 1530 nM | Activity (K562 [6]): 23.9% | Activity (K562 [7]): 31.57% | GI50 (DU-145): 1680 nM | Activity (K562 [16]): Active | Activity (K562 [17]): Dose-dependent effect | Activity (K562 [10]): 27.7% | Activity (K562 [11]): Active | GI50 (SNB-75): 1610 nM | GI50 (HOP-62): 890 nM | GI50 (HCC 2998): 950 nM | Activity (K562 [18]): Dose-dependent effect | Activity (K562 [19]): Dose-dependent effect | Activity (HeLa): Active | Activity (K562 [12]): Dose-dependent effect | GI50 (ACHN): 2670 nM | GI50 (CCRF-CEM): 1560 nM | Activity (K562 [8]): 78.3% | Activity (K562 [13]): 51% | Activity (K562 [14]): Active | Activity (K562 [9]): 8.9%

SMILES: CSc1ccccc1C#C/C=C\C#Cc1ccccc1N1CCCC1=O
GI50 (MDA-MB-435): 900 nM | Activity (K562 [1]): 7.7% | Activity (K562 [2]): 0% | Activity (K562 [3]): 69.4% | GI50 (OVCAR-3): 1030 nM | GI50 (MDA-MB-231): 1190 nM | GI50 (K562 [4]): 440 nM | GI50 (M14): 3000 nM | Activity (K562 [5]): 22.9% | GI50 (UACC-62): 1440 nM | GI50 (HCT-15): 1530 nM | Activity (K562 [6]): 15.39% | Activity (K562 [7]): 17.79% | GI50 (DU-145): 10100 nM | GI50 (SNB-75): 2340 nM | GI50 (HOP-62): 5020 nM | GI50 (HCC 2998): 1320 nM | GI50 (ACHN): 10500 nM | GI50 (CCRF-CEM): 210 nM | Activity (K562 [8]): 51.7% | Activity (K562 [9]): 49.3%

Continued, in another order:

GI50 (MDA-MB-435): 1920 nM | GI50 (OVCAR-3): 8870 nM | GI50 (MDA-MB-231): 7920 nM | GI50 (K562 [4]): 6360 nM | GI50 (HCT-15): 4270 nM | GI50 (DU-145): 40500 nM | GI50 (HCC 2998): 5080 nM | GI50 (ACHN): 30100 nM | GI50 (CCRF-CEM): 2750 nM
SMILES: CCC(=O)Nc1ccccc1C#C/C=C\C#Cc1ccccc1C(F)(F)F
Activity (K562 [1]): 1.2% | Activity (K562 [2]): 51.9% | Activity (K562 [3]): 82.7% | GI50 (M14): 12000 nM | Activity (K562 [5]): 16.1% | GI50 (UACC-62): 4040 nM | Activity (K562 [6]): 15.3% | Activity (K562 [7]): 26.11% | GI50 (SNB-75): 4760 nM | GI50 (HOP-62): 10000 nM | Activity (K562 [8]): 33.5% | Activity (K562 [9]): 14.6%

GI50 (MDA-MB-435): 750 nM | GI50 (OVCAR-3): 1790 nM | GI50 (MDA-MB-231): 2170 nM | GI50 (K562 [4]): 2290 nM | GI50 (HCT-15): 3350 nM | GI50 (DU-145): 1930 nM | GI50 (HCC 2998): 4190 nM | GI50 (ACHN): 4080 nM | GI50 (CCRF-CEM): 790 nM
SMILES: CCC(=O)Nc1ccccc1C#C/C=C\C#Cc1ccccc1SC
Activity (K562 [1]): 18.7% | Activity (K562 [2]): 42.1% | Activity (K562 [3]): 68.5% | GI50 (M14): 1790 nM | Activity (K562 [5]): 12.7% | GI50 (UACC-62): 1690 nM | Activity (K562 [6]): 9.8% | Activity (K562 [7]): 16.2% | GI50 (SNB-75): 630 nM | GI50 (HOP-62): 2520 nM | Activity (K562 [8]): 35.2% | Activity (K562 [9]): 22.7%
